Legend:
Penicillium decumbens = assay: Inhibition of Penicillium decumbens alpha-L-rhamnosidase assessed as production of p-nitrophenol at 1000 uM by spectrophotometry
Summary of the method: (§1)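 p-Nitrophenyl glycoside matched to each enzyme, 2 mM, with enzyme at that enzyme's optimum pH: Penicillium decumbens α-L-rhamnosidase pH 4.0, bovine liver β-galactosidase pH 6.8, coffee bean α-galactosidase pH 6.5, jack bean α-mannosidase pH 4.5, snail β-mannosidase pH 4.5. Stopped with 400 mM Na2CO3; released p-nitrophenol read at 400 nm.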

Canavalia ensiformis = assay: Inhibition of jack beans alpha-mannosidase assessed as production of p-nitrophenol at 1000 uM by spectrophotometry; summary of the method: as §1
Oryza sativa = conditions: 1000 uM
[1] = biological target: Sucrase-isomaltase, intestinal (Rattus norvegicus) (UniProt P23739); conditions: 1000 uM
Chain of Sucrase-isomaltase, intestinal (Rattus norvegicus) (P23739 1-1013 limits assumed): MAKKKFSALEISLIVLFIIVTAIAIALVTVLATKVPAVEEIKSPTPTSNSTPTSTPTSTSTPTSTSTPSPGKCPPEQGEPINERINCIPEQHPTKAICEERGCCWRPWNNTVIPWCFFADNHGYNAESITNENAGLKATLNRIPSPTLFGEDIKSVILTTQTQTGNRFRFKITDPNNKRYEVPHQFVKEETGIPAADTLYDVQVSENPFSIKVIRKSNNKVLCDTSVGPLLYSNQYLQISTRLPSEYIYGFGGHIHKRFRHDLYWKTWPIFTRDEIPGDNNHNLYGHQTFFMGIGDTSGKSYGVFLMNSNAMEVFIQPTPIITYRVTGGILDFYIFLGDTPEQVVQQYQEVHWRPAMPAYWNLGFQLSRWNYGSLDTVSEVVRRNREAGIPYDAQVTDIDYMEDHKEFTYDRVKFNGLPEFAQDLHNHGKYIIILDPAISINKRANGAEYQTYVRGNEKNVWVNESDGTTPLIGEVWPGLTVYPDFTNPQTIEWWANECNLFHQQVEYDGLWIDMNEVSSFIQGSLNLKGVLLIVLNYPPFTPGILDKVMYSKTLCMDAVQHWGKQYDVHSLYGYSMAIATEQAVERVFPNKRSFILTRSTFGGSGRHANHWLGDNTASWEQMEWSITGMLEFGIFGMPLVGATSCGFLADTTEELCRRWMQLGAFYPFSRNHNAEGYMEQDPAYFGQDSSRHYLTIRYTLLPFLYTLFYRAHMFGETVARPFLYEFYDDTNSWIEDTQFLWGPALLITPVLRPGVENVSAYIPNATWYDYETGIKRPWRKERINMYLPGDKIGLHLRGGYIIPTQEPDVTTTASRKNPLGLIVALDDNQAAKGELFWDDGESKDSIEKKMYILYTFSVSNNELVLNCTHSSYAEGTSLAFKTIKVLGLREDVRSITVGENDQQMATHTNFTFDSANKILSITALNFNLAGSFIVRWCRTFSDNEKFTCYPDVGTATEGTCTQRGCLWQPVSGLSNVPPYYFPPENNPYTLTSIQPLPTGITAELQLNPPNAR
Chain of Sucrase-isomaltase, intestinal (Rattus norvegicus) (P23739 1014-1841 limits assumed): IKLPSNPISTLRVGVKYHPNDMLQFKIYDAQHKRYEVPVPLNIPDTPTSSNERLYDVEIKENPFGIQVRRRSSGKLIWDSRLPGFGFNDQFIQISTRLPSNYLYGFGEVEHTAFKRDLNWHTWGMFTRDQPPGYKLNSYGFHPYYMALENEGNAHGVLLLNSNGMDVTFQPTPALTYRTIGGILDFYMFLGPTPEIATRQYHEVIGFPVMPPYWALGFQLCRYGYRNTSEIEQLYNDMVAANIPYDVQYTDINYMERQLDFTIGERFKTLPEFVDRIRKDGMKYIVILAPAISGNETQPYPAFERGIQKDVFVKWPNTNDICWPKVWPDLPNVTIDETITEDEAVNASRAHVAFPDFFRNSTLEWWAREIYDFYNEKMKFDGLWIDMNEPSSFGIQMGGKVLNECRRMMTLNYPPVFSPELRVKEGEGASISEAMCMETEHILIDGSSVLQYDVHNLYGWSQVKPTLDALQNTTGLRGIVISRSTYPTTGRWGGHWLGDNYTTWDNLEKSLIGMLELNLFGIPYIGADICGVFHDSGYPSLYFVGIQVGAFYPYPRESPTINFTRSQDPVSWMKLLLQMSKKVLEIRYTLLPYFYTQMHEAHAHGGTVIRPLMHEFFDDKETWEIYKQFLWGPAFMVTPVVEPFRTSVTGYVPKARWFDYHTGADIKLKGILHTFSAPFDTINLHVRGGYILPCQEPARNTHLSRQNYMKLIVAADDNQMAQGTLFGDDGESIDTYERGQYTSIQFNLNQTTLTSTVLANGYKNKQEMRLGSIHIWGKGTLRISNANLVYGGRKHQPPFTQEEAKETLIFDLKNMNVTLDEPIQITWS

[2] = biological target: Lactase/phlorizin hydrolase (Rattus norvegicus, UniProt Q02401); assay: Inhibition of rat intestinal lactase assessed as production of p-nitrophenol by spectrophotometry
Chain of Lactase/phlorizin hydrolase (Q02401 868-1928 limits assumed): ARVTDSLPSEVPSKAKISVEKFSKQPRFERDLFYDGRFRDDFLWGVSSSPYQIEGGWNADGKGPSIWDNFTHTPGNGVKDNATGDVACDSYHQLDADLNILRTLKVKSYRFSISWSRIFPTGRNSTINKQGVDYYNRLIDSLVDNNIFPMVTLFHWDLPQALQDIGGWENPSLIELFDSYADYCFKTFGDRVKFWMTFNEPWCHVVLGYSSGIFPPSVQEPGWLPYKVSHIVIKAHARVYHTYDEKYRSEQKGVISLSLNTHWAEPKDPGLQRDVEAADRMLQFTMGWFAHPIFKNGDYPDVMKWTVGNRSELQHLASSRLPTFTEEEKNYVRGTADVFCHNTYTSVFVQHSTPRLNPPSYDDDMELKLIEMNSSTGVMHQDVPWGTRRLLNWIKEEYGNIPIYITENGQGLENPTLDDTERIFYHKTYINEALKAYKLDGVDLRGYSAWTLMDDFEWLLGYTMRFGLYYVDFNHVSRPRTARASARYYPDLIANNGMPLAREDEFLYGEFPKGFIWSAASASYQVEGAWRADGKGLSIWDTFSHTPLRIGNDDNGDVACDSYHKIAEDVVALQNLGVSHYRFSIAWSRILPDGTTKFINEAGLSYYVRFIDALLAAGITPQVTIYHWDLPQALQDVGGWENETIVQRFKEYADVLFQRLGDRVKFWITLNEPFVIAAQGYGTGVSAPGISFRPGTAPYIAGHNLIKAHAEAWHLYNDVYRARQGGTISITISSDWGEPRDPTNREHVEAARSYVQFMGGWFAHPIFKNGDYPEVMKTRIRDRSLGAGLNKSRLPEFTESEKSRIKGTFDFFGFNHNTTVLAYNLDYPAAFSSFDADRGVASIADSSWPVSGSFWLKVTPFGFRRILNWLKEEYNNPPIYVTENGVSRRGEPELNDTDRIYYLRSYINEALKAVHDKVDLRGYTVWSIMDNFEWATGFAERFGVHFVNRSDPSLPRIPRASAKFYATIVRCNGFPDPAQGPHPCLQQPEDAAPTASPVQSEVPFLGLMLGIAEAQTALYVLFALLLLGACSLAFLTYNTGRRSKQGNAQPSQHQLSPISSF

Rattus norvegicus [3] = organism: Rattus norvegicus; conditions: 1000 uM
Helix pomatia = assay: Inhibition of snail beta-mannosidase assessed as production of p-nitrophenol at 1000 uM by spectrophotometry; summary of the method: as §1
[4] = biological target: Sucrase-isomaltase, intestinal (Rattus norvegicus) (UniProt P23739); conditions: 1000 uM; remark: listed apart in the source
Prunus dulcis = conditions: 1000 uM
[5] = biological target: T1, Lysosomal acid glucosylceramidase (Homo sapiens) (UniProt P04062); conditions: 1000 uM
T1 sequence (whole entry): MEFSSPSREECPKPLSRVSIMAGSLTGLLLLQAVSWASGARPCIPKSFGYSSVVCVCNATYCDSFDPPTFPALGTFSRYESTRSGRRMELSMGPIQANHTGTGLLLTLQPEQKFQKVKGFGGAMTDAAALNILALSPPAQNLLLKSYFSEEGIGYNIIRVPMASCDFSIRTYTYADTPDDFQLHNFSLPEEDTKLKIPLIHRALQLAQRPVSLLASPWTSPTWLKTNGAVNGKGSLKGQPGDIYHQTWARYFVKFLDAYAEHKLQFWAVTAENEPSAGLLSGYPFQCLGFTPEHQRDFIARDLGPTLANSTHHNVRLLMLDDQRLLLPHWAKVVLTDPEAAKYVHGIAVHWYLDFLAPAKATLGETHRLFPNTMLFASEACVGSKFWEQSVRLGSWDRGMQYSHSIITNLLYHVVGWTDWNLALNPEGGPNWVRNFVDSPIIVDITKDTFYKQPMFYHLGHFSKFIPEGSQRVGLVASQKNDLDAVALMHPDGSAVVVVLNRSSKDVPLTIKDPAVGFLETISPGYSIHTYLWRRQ

[6] = biological target: T2, Beta-galactosidase (Bos taurus) (UniProt Q58D55); assay: Inhibition of bovine liver beta-galactosidase assessed as production of p-nitrophenol at 1000 uM by spectrophotometry; summary of the method: as §1
T2 sequence (whole entry): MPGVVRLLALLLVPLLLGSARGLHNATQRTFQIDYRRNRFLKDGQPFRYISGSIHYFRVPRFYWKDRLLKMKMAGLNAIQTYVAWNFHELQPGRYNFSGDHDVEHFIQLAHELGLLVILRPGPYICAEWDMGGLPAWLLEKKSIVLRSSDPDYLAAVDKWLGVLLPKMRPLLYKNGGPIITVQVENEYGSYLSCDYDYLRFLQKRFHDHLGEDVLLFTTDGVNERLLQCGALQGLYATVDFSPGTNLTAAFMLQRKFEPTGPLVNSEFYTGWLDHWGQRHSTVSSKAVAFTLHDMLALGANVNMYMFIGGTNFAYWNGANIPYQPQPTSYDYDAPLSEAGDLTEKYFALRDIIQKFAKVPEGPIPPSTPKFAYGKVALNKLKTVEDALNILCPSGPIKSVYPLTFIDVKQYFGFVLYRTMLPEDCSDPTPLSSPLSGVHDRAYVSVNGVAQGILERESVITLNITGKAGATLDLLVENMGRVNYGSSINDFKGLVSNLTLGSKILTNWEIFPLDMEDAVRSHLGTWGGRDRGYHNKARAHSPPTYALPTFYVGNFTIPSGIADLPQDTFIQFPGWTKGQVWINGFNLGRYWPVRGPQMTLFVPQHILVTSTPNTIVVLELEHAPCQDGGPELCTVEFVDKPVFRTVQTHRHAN

[7] = biological target: T3, Glucosylceramidase (Bos taurus) (UniProt Q2KHZ8); assay: Inhibition of bovine liver beta-glucosidase assessed as production of p-nitrophenol using p-nitrophenyl glycoside as substrate at 1000 uM by spectrophotometry
T3 sequence (whole entry): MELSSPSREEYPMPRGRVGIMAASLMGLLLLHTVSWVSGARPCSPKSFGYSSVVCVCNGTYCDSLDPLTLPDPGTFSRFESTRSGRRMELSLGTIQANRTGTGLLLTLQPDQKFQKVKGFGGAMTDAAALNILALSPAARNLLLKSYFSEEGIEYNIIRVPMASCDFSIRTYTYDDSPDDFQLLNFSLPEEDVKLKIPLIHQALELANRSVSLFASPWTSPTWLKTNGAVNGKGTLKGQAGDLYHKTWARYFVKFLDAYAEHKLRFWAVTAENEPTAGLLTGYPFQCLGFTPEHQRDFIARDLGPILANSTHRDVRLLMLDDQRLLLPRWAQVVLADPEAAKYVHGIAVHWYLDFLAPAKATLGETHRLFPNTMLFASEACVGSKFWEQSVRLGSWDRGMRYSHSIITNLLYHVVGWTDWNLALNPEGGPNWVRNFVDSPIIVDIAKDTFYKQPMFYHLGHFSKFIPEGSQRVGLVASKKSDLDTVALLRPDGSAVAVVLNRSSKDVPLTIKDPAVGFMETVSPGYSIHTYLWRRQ

Rattus norvegicus [8] = organism: Rattus norvegicus; assay: Inhibition of rat intestinal cellobiase assessed as production of p-nitrophenol at 1000 uM by spectrophotometry
Coffea = assay: Inhibition of coffee beans alpha-galactosidase assessed as production of p-nitrophenol at 1000 uM by spectrophotometry; summary of the method: as §1
[9] = biological target: T4, Tissue alpha-L-fucosidase (Bos taurus) (UniProt Q2KIM0); conditions: 1000 uM
T4 sequence (whole entry): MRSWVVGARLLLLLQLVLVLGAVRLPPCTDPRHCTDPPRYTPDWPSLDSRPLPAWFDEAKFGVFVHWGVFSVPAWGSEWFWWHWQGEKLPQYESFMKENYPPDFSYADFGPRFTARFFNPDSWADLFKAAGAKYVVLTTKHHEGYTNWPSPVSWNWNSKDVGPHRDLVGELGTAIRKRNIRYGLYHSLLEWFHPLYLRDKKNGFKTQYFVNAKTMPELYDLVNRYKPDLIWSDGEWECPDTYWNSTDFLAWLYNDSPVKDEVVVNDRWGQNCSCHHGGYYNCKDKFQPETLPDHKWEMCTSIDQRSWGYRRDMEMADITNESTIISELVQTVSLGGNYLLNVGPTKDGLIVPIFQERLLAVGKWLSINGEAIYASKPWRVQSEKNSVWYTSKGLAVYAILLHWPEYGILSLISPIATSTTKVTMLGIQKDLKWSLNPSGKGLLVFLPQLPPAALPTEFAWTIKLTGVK

[10] = biological target: Lactase/phlorizin hydrolase (Rattus norvegicus) (UniProt Q02401); conditions: 1000 uM
Chain of Lactase/phlorizin hydrolase (Rattus norvegicus) (Q02401 868-1928 limits assumed): as the sequence (Q02401 868-1928 limits assumed) above

[11] = Inhibition of rice alpha-glucosidase assessed as production of D-glucose using maltose as substrate after 10 to 30 mins by spectrophotometry; design: species or system Oryza sativa
Summary of the method: (§2)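 Enzymes were rice α-glucosidase at pH 5.0 and rat small-intestine brush border membranes (Kessler method) at pH 5.8. Each reaction contained 25 mM maltose and enzyme and was incubated 10–30 min at 37 °C. Reactions were stopped by heating at 100 °C for 3 min, then centrifuged. Released D-glucose was measured with a glucose test reagent by absorbance at 505 nm.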

[12] = Inhibition of rat intestinal maltase assessed as production of D-glucose using maltose as substrate after 10 to 30 mins by spectrophotometry; summary of the method: as §2
[13] = Inhibition of almond beta-glucosidase assessed as production of p-nitrophenol using p-nitrophenyl glycoside as substrate by spectrophotometry
[14] = Inhibition of rat intestinal cellobiase assessed as production of p-nitrophenol by spectrophotometry
Beta-galactosidase = biological target: T5, Beta-galactosidase (Bos taurus, UniProt Q58D55); assay: Inhibition of bovine liver beta-galactosidase assessed as production of p-nitrophenol by spectrophotometry
T5 sequence (Q58D55 whole entry): T2 sequence (whole entry)

[15] = biological target: Sucrase-isomaltase, intestinal (Rattus norvegicus, UniProt P23739); assay: Inhibition of rat intestinal sucrase assessed as release of D-glucose at by spectrophotometry
Chain of Sucrase-isomaltase, intestinal (P23739 1-1013 limits assumed): as the sequence (P23739 1-1013 limits assumed) above
Chain of Sucrase-isomaltase, intestinal (P23739 1014-1841 limits assumed): as the sequence (P23739 1014-1841 limits assumed) above

| Compound | inhibition (Penicillium decumbens) [%] | inhibition (Canavalia ensiformis) [%] | inhibition (Oryza sativa) [%] | inhibition [1] [%] | IC50 [2] [µM] | inhibition (Rattus norvegicus [3]) [%] | inhibition (Helix pomatia) [%] | inhibition [4] [%] | inhibition (Prunus dulcis) [%] | inhibition [5] [%] | inhibition [6] [%] | inhibition [7] [%] | inhibition (Rattus norvegicus [8]) [%] | inhibition (Coffea) [%] | inhibition [9] [%] | inhibition [10] [%] | IC50 [13] [µM] | also measured |
| --- | --- | --- | --- | --- | --- | --- | --- | --- | --- | --- | --- | --- | --- | --- | --- | --- | --- | --- |
| OC[C@@H]1CNC[C@@H](O)[C@H]1O | < 50 | < 50 | < 50 | < 50 | 469 | < 50 | < 50 | < 50 | < 50 | < 50 | < 50 | < 50 | < 50 | < 50 | < 50 | – | – | – |
| OC[C@@H]1NCC[C@@H](O)[C@@H]1O | < 50 | < 50 | – | < 50 | – | – | < 50 | < 50 | < 50 | < 50 | < 50 | < 50 | < 50 | < 50 | < 50 | < 50 | – | IC50 [11]: 980 µM; IC50 [12]: 668 µM |
| OC[C@@H]1NCC[C@H](O)[C@H]1O | < 50 | < 50 | < 50 | < 50 | – | < 50 | < 50 | < 50 | < 50 | < 50 | < 50 | < 50 | < 50 | < 50 | < 50 | < 50 | – | – |
| OC[C@H]1CNC[C@H](O)[C@@H]1O | < 50 | < 50 | < 50 | < 50 | 52 | < 50 | < 50 | < 50 | – | – | < 50 | < 50 | – | < 50 | < 50 | – | 443 | IC50 [14]: 334 µM |
| OC[C@@H]1CNC[C@H](O)[C@H]1O | < 50 | < 50 | < 50 | – | 20 | < 50 | < 50 | – | – | – | – | – | – | < 50 | < 50 | – | 236 | IC50 (Beta-galactosidase): 821 µM; IC50 [15]: 34 µM |

Further lines, with some results ahead:

| inhibition (Penicillium decumbens) [%] | inhibition (Canavalia ensiformis) [%] | inhibition (Oryza sativa) [%] | inhibition [1] [%] | IC50 [2] [µM] | inhibition (Rattus norvegicus [3]) [%] | inhibition (Helix pomatia) [%] | inhibition [4] [%] | inhibition (Prunus dulcis) [%] | inhibition [5] [%] | inhibition [6] [%] | inhibition [7] [%] | inhibition (Rattus norvegicus [8]) [%] | inhibition (Coffea) [%] | inhibition [9] [%] | inhibition [10] [%] | IC50 [13] [µM] | Compound | also measured |
| --- | --- | --- | --- | --- | --- | --- | --- | --- | --- | --- | --- | --- | --- | --- | --- | --- | --- | --- |
| < 50 | < 50 | < 50 | < 50 | – | < 50 | < 50 | < 50 | < 50 | < 50 | < 50 | < 50 | < 50 | < 50 | < 50 | < 50 | – | OC[C@@H]1NCC[C@H](O)[C@@H]1O | – |
| < 50 | < 50 | – | < 50 | 4.3 | < 50 | < 50 | < 50 | – | < 50 | – | – | – | < 50 | < 50 | – | 120 | OC[C@H]1NCC[C@H](O)[C@@H]1O | IC50 [11]: 120 µM; IC50 [14]: 39 µM |
| < 50 | < 50 | – | – | – | – | < 50 | – | – | – | – | < 50 | < 50 | < 50 | – | – | 980 | OC[C@@H]1NC[C@@H](O)[C@H](O)[C@H]1O | IC50 [11]: 4.3 µM; IC50 [12]: 28 µM |
| < 50 | < 50 | < 50 | – | – | < 50 | < 50 | – | < 50 | < 50 | < 50 | < 50 | < 50 | < 50 | < 50 | < 50 | – | OC[C@H]1NCC[C@H](O)[C@H]1O | – |
| < 50 | < 50 | < 50 | < 50 | 211 | < 50 | < 50 | < 50 | < 50 | < 50 | < 50 | < 50 | – | < 50 | < 50 | – | – | OC[C@H]1CNC[C@H](O)[C@H]1O | IC50 [14]: 912 µM |
| < 50 | < 50 | < 50 | < 50 | 646 | < 50 | < 50 | < 50 | < 50 | < 50 | – | – | < 50 | < 50 | < 50 | – | – | OC[C@@H]1CNC[C@@H](O)[C@@H]1O | IC50 (Beta-galactosidase): 389 µM |

Reference: ChEMBL document CHEMBL1817562, “Docking and SAR studies of D- and L-isofagomine isomers as human β-glucocerebrosidase inhibitors” (Bioorg Med Chem, 2011)
